Source: ChEMBL document CHEMBL1129475, “Water soluble inhibitors of topoisomerase I: quaternary salt derivatives of camptothecin” (J Med Chem, 1996)
In brackets after ≈: the same amount, converted by molar mass.

Key:
[1] = Solubility was measured in D2O using 1H NMR integration of the C-20 ethyl group against internal standard 1,4-dioxane; format: physicochemical
In short: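 Compound equilibrated ≥30 min in D2O containing 1,4-dioxane (0.015 M standardized solution) as internal standard, then filtered. 300-MHz ¹H spectrum; the C-18 methyl triplet at 0.8–0.9 ppm was integrated against the dioxane signal at 3.75 ppm.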

SK-OV-3 = test: Human tumor cell cytotoxicity assay was performed using MTT (SK-OV3 cell line ); format: functional, cell-based
Mus musculus [2] = test: Delay in tumor growth in drug treated animals compared to controls at a dose of 100(mg/kg); format: functional
In short: (§1)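 Tumor growth delay in nude mice with HT-29 xenografts, N=6. The dose from a single s.c. bolus in tumor-free mice was split into three s.c. portions given over one day. T/C = difference in days for tumors to reach 500% of initial volume, treated versus control.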

Mus musculus [3] = organism: Mus musculus; test: Maximally tolerated dose that caused <=30% body weight loss in mice; format: functional
In short: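 Highest single s.c. bolus dose in tumor-free nude mice causing ≤30% body weight loss.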

[4] = MDR ratio is defined as the quotient of SKVLB IC50/SKOV3 IC50; format: functional
In short: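 Ratio of SKVLB IC50 to SKOV3 IC50, each from the 96 h MTT cytotoxicity assay with a four-parameter logistic fit.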

SK-VLB = test: Human tumor cell cytotoxicity assay was performed using MTT (SKVLB cell line ); format: functional, cell-based
HT-29 = test: Human tumor cell cytotoxicity assay was performed using MTT (HT-29 cell line ); format: functional, cell-based
Mus musculus [5] = test: Compound was tested for number of deaths of the animals at a dose of 8 mg/Kg in mice; format: ADME, organism-based; settings: in vivo
In short: (§2)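 Female nu/nu mice (18-24 g) carrying subcutaneous HT-29 flank tumors; N=6 per group. Compound given s.c. twice weekly for 5 weeks over a dose range including the highest dose found in naive mice. Caliper tumor volume = length×width²/2. T/B = tumor volume at end of treatment over initial volume. Body weight monitored; mean weight loss per group.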

Mus musculus [6] = test: Mean body weight loss for animals in all experimental conditions at dose 12 mg/Kg in HT-29 human colon xenograft infected mice; format: functional; in short: as §2
Mus musculus [7] = test: Efficacy against HT-29 human colon xenograft infected mice expressed as tumor growth ratio at dose 12 mg/Kg; format: functional; in short: as §2
Mus musculus [8] = test: Compound was tested for number of deaths of the animals at a dose of 12 mg/Kg in mice; format: ADME, organism-based; settings: in vivo; in short: as §2
Mus musculus [9] = test: Efficacy against HT-29 human colon xenograft infected mice expressed as tumor growth ratio at dose 14 mg/Kg; format: functional; in short: as §2
Mus musculus [10] = test: Delay in tumor growth in drug treated animals compared to controls at a dose of 80(mg/kg); format: functional; in short: as §1
Mus musculus [11] = test: Efficacy against HT-29 human colon xenograft infected mice expressed as tumor growth ratio at dose 8 mg/Kg; format: functional; in short: as §2
Mus musculus [12] = test: Mean body weight loss for animals in all experimental conditions at dose 8 mg/Kg in HT-29 human colon xenograft infected mice; format: functional; in short: as §2
Mus musculus [13] = test: Compound was tested for number of deaths of the animals at a dose of 14 mg/Kg in mice; format: ADME, organism-based; settings: in vivo; in short: as §2
Mus musculus [14] = test: Mean body weight loss for animals in all experimental conditions at dose 14 mg/Kg in HT-29 human colon xenograft infected mice; format: functional; in short: as §2
Mus musculus [15] = test: Delay in tumor growth in drug treated animals compared to controls at a dose of 48(mg/kg); format: functional; in short: as §1
Mus musculus [16] = test: Efficacy against HT-29 human colon xenograft infected mice expressed as tumor growth ratio at dose 7 mg/Kg; format: functional
In short: (§3)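 Female nu/nu mice (18-24 g) bearing subcutaneous HT-29 flank tumours, N=6 per group. Dosed subcutaneously twice weekly for 5 weeks over a dose range that included the highest dose, which was set in naive mice. Caliper volume = length×width²/2. T/B = group mean tumour volume at end of treatment divided by initial mean volume.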

Mus musculus [17] = test: Mean body weight loss for animals in all experimental conditions at dose 7 mg/Kg in HT-29 human colon xenograft infected mice; format: functional
In short: (§4)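 HT-29 subcutaneous xenografts in female nu/nu mice, N=6 per group. Subcutaneous dosing twice weekly for 5 weeks. Body weight was monitored and reported as mean percent loss per group. A loss of 30% or more was considered lethal.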

Mus musculus [18] = test: Compound was tested for number of deaths of the animals at a dose of 9 mg/Kg in mice; format: ADME, organism-based; settings: in vivo; in short: as §2
Mus musculus [19] = test: Efficacy against HT-29 human colon xenograft infected mice expressed as tumor growth ratio at dose 11 mg/Kg; format: functional; in short: as §3
Mus musculus [20] = test: Compound was tested for number of deaths of the animals at a dose of 11 mg/Kg in mice; format: ADME, organism-based; settings: in vivo; in short: as §2
Mus musculus [21] = test: Mean body weight loss for animals in all experimental conditions at dose 5 mg/Kg in HT-29 human colon xenograft infected mice; format: functional; in short: as §4
Mus musculus [22] = test: Delay in tumor growth in drug treated animals compared to controls at a dose of 54(mg/kg); format: functional
Mus musculus [23] = test: Compound was tested for number of deaths of the animals at a dose of 5 mg/Kg in mice; format: ADME, organism-based; settings: in vivo; in short: as §2
Mus musculus [24] = test: Compound was tested for number of deaths of the animals at a dose of 7 mg/Kg in mice; format: ADME, organism-based; settings: in vivo; in short: as §2
Mus musculus [25] = test: Efficacy against HT-29 human colon xenograft infected mice expressed as tumor growth ratio at dose 5 mg/Kg; format: functional; in short: as §3
Mus musculus [26] = test: Efficacy against HT-29 human colon xenograft infected mice expressed as tumor growth ratio at dose 9 mg/Kg; format: functional; in short: as §3
Mus musculus [27] = test: Mean body weight loss for animals in all experimental conditions at dose 11 mg/Kg in HT-29 human colon xenograft infected mice; format: functional; in short: as §2
Mus musculus [28] = test: Mean body weight loss for animals in all experimental conditions at dose 9 mg/Kg in HT-29 human colon xenograft infected mice; format: functional; in short: as §4
Mus musculus [29] = test: Efficacy against HT-29 human colon xenograft infected mice expressed as tumor growth ratio at dose 10.5 mg/Kg; format: functional; in short: as §2
Mus musculus [30] = test: Compound was tested for number of deaths of the animals at a dose of 10.5 mg/Kg in mice; format: ADME, organism-based; settings: in vivo; in short: as §2
Mus musculus [31] = test: Mean body weight loss for animals in all experimental conditions at dose 10.5 mg/Kg in HT-29 human colon xenograft infected mice; format: functional; in short: as §2
Mus musculus [32] = test: Mean body weight loss for animals in all experimental conditions at dose 9.5 mg/Kg in HT-29 human colon xenograft infected mice; format: functional; in short: as §2
Mus musculus [33] = test: Compound was tested for number of deaths of the animals at a dose of 9.5 mg/Kg in mice; format: ADME, organism-based; settings: in vivo; in short: as §2
Mus musculus [34] = test: Efficacy against HT-29 human colon xenograft infected mice expressed as tumor growth ratio at dose 9.5 mg/Kg; format: functional; in short: as §2

SMILES	solubility [1] [µg/mL]	IC50 (SK-OV-3) [nM]	MTD (Mus musculus [3]) [mg/kg]	Ratio [4]	IC50 (SK-VLB) [nM]	IC50 (HT-29) [nM]	further results
CC[C@@]1(O)C(=O)OCc2c1cc1n(c2=O)Cc2c-1nc1cc3c(cc1c2Cn1cc[n+](C)c1)OCCO3	1300	–	–	–	–	–	–
CC[C@@]1(O)C(=O)OCc2c1cc1n(c2=O)Cc2c-1nc1cc3c(cc1c2C[n+]1cccc(CO)c1)OCO3	> 4400	11	>100	2	23	13	T/C (Mus musculus [2]): 9 days
CC[C@@]1(O)C(=O)OCc2c1cc1n(c2=O)Cc2c-1nc1cc3c(cc1c2C[n+]1ccncc1)OCCO3	1400	11	100	80	870	16	Deaths (Mus musculus [5]): 0; BW loss (Mus musculus [6]): 27%; Efficacy (Mus musculus [7]): 0.7; Deaths (Mus musculus [8]): 0; Efficacy (Mus musculus [9]): 0.32; T/C (Mus musculus [10]): 14 days; Efficacy (Mus musculus [11]): 2.1; BW loss (Mus musculus [12]): 21%; Deaths (Mus musculus [13]): 0; BW loss (Mus musculus [14]): 13%
CC[C@@]1(O)C(=O)OCc2c1cc1n(c2=O)Cc2c-1nc1cc3c(cc1c2C[n+]1ccc(CO)cc1)OCCO3	1100	–	–	–	–	–	–
COc1cccc2c1C(=O)c1c(O)c3c(c(O)c1C2=O)C[C@@](O)(C(=O)CO)C[C@@H]3O[C@H]1C[C@H](N)[C@H](O)[C@H](C)O1 [DOXORUBICIN]	> 2000	–	–	160	–	–	–
CC[C@@]1(O)C(=O)OCc2c1cc1n(c2=O)Cc2c-1nc1cc3c(cc1c2Cn1ccnc1)OCCO3	< 500	–	–	–	–	–	–
CC[C@@]1(O)C(=O)OCc2c1cc1n(c2=O)Cc2c-1nc1cc3c(cc1c2C[n+]1cccc(CO)c1)OCCO3	1200	–	–	–	–	–	–
CC[C@@]1(O)C(=O)OCc2c1cc1n(c2=O)Cc2c-1nc1cc3c(cc1c2C[n+]1ccccc1)OCCO3	1800	85	–	1	84	84	–
CC[C@@]1(O)C(=O)OCc2c1cc1n(c2=O)Cc2c-1nc1cc3c(cc1c2C[n+]1ccccn1)OCCO3	910	69	–	1	94	–	–
CC[C@@]1(O)C(=O)OCc2c1cc1n(c2=O)Cc2c-1nc1cc3c(cc1c2C[n+]1ccncc1)OCO3	1400	6	80	4	23	46	T/C (Mus musculus [15]): 11 days
CC[C@@]1(O)C(=O)OCc2c1cc1n(c2=O)Cc2c-1nc1cc3c(cc1c2Cn1ccnc1)OCO3	< 500	–	–	–	–	–	–
CC[C@@]1(O)C(=O)OCc2c1cc1n(c2=O)Cc2cc3c(CN(C)C)c(O)ccc3nc2-1 [TOPOTECAN]	2100 (≈ 4.98 mM)	–	54	–	–	–	Efficacy (Mus musculus [16]): 7; BW loss (Mus musculus [17]): 11%; Deaths (Mus musculus [18]): 2; Efficacy (Mus musculus [19]): 2.9; Deaths (Mus musculus [20]): 0; BW loss (Mus musculus [21]): 15%; T/C (Mus musculus [22]): 10 days; Deaths (Mus musculus [23]): 0; Deaths (Mus musculus [24]): 0; Efficacy (Mus musculus [25]): 8.6; Efficacy (Mus musculus [26]): 4.3; BW loss (Mus musculus [27]): 23%; BW loss (Mus musculus [28]): 17%
CC[C@@]1(O)C(=O)OCc2c1cc1n(c2=O)Cc2c-1nc1cc3c(cc1c2C[n+]1ccccc1)OCO3	> 4500	74	>100	1	72	70	T/C (Mus musculus [2]): 4 days
CC[C@@]1(O)C(=O)OCc2c1cc1n(c2=O)Cc2c-1nc1cc3c(cc1c2Cn1cc[n+](C)c1)OCO3	> 3500	110	100	9	1000	75	T/C (Mus musculus [2]): 14 days; Efficacy (Mus musculus [29]): 3.84; Deaths (Mus musculus [30]): 0; BW loss (Mus musculus [31]): 12%; Efficacy (Mus musculus [19]): 2.85; Deaths (Mus musculus [20]): 0; BW loss (Mus musculus [32]): 4%; Deaths (Mus musculus [33]): 0; Efficacy (Mus musculus [34]): 6.74; BW loss (Mus musculus [27]): 16%
CC[C@@]1(O)C(=O)OCc2c1cc1n(c2=O)Cc2c-1nc1cc3c(cc1c2C[n+]1ccccn1)OCO3	> 3100	83	–	2	130	–	–
